GPR7 antagonist = human neuropeptides B/W receptor 1 antagonism; GPR7-expressing cells, fluorescence antagonist assay; inhibition, % at 4.4 µM; 290,000 tested, 1.1% active; AID 1861; in the data active = inhibition above about 16%, passing the limit was not always enough;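 note: cells stimulated with the agonist NPW; 0% = agonist with vehicle and 100% = vehicle without agonist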
Target sequence (P48145 whole entry, looked up): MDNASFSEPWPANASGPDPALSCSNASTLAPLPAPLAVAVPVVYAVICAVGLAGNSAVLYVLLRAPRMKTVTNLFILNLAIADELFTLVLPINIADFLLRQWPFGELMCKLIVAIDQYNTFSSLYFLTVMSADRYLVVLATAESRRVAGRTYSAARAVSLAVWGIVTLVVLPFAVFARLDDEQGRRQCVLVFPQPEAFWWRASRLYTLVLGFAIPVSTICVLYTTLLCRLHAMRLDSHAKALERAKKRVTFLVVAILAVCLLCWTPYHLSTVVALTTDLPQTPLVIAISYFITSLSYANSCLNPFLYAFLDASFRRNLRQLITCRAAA
ZTA counter = blocks Epstein-Barr virus ZTA, an EBNA-1 counter-screen | 320,000 tested, 0.15% active | ZTA-DNA binding, fluorescence polarization | P03206 | inhibition, % at 11 µM | AID 2234; in the data active = inhibition above about 33%
Target sequence (P03206 whole entry, looked up): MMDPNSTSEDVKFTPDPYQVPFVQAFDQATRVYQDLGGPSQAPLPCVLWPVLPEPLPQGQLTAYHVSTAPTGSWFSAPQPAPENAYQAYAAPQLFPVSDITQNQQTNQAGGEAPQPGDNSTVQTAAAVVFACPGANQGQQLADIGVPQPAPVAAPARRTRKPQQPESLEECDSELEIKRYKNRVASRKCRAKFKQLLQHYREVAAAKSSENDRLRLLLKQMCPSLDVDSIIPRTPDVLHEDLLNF
EBNA-1 inhibitor = blocks EBNA-1 binding to DNA; inhibition, % at 14.8 µM; AID 1950; EBNA-1 DNA binding, fluorescence polarization; 300,000 tested, 0.34% active; in the data active = inhibition above about 28%
NS3 helicase inh = inhibitors of Hepatitis C virus NS3 helicase | NS3 helicase DNA unwinding, Cy5 molecular beacon fluorescence | inhibition, % at 10.9 µM | 290,000 tested, 0.56% active | AID 1800;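 active = inhibition above the mean of all tested compounds plus 3 SD, set per campaign, cut at about 35% in these data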;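 note: 0% = DMSO wells and 100% = thioflavine S control wells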
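test system = hepatitis C virus NS3 helicase domain fragment enzyme | reagent = annealed dual-labelled DNA beacon duplex, ATP-started | times = 1 h at 25 °C | detection = Cy5 fluorescence, 0 and 60 min reads | read-out basis = percent inhibition from t60/t0 fluorescence ratio | control set = DMSO and thioflavine S | replication = one well per compound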
FID counter = counter-screen for HCV NS3 helicase inhibitors: DNA intercalator displacement | DNA fluorescent intercalator displacement, fluorescence | inhibition, % at 7.9 µM | 290,000 tested, 0.17% active | AID 1845; in the data active = inhibition above about 37%;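 note: 0% = vehicle and 100% = reference compound; higher means more ethidium bromide displaced from hairpin DNA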
Starred values were filed as active, the others as inactive. Rows were chosen to be rich in hits. Some 2% of all compounds tested hit in one or more screens of this group.

What do the screens show for `CCOC(=O)c1ccccc1NC(=O)Cn1c(-c2nonc2N)nc2ccccc21`?
GPR7 antagonist: 20.6*; ZTA counter: -9.0; EBNA-1 inhibitor: -4.9; NS3 helicase inh: 8.2; FID counter: -2.2

What do the screens show for `CC(=O)Nc1ccc(NC(=O)c2cc(=O)c3ccc(C)cc3o2)cc1`?
GPR7 antagonist: 0.1; ZTA counter: 18.7; EBNA-1 inhibitor: 4.8; NS3 helicase inh: -10.2; FID counter: -16.9

How did O=C(NCC1OCCc2ccccc21)c1ccc(NC(=O)c2cccc(Br)c2)cc1 (stereo unspecified) do in these assays?
GPR7 antagonist: -7.8; ZTA counter: -12.5; EBNA-1 inhibitor: 29.8*; NS3 helicase inh: -7.3; FID counter: -3.9

Results for O=C(O)C(C(=O)/C=C/c1ccco1)=C1SCCS1 ?
GPR7 antagonist: -8.7; ZTA counter: 2.8; EBNA-1 inhibitor: -3.6; NS3 helicase inh: 31.3; FID counter: -16.9

Results for Cc1nn2c(NCCCN(C)C)c3c(nc2c1-c1ccccc1)CCC3 ?
GPR7 antagonist: 0.4; ZTA counter: 0.0; EBNA-1 inhibitor: 3.7; NS3 helicase inh: -25.6; FID counter: 28.6

Results for O=C(N/N=C/c1ccccn1)c1cc(-c2cccc3ccccc23)n[nH]1 ?
GPR7 antagonist: -4.0; ZTA counter: 3.2; EBNA-1 inhibitor: -4.8; NS3 helicase inh: 1.2; FID counter: -2.3

What do the screens show for `CC(=O)/C(=N/Nc1cccc(Cl)c1)Sc1nnc(C(O)c2ccccc2)n1-c1ccccc1` (stereo unspecified)?
GPR7 antagonist: 26.5*; ZTA counter: 11.3; EBNA-1 inhibitor: 0.6; NS3 helicase inh: -5.7; FID counter: -33.6

What do the screens show for `O=C(COC(=O)CCC(=O)c1cccs1)Nc1ccc(S(=O)(=O)N2CCOCC2)cc1`?
GPR7 antagonist: -2.0; ZTA counter: 13.9; EBNA-1 inhibitor: 2.7; NS3 helicase inh: -2.5; FID counter: -7.5

Results for COc1ccc(CCNS(=O)(=O)CCNC(=O)c2ccc3c(c2)OCO3)cc1 ?
ZTA counter: 0.1; EBNA-1 inhibitor: 5.9

How did CCOc1ccc(C(=O)NC(=S)Nc2ccc(NC(=O)CC)cc2)cc1[N+](=O)[O-] do in these assays?
GPR7 antagonist: 2.5; ZTA counter: 8.3; EBNA-1 inhibitor: 4.0; NS3 helicase inh: -5.8; FID counter: 0.3

Results for COc1ccc(-n2c(C)c3c(OC)cccc(=O)c3c2C)cc1 ?
GPR7 antagonist: -4.9; ZTA counter: 12.8; EBNA-1 inhibitor: 7.2; NS3 helicase inh: 10.8; FID counter: -7.3

What do the screens show for `COc1ccc(Nc2c(-c3ccc(C)cc3)nc3cnccn23)cc1`?
GPR7 antagonist: 16.6*; ZTA counter: -12.0; EBNA-1 inhibitor: 4.5; NS3 helicase inh: -11.5; FID counter: -14.5

What do the screens show for `CCN(CC)CCNC(=O)c1nn(-c2ccc(C)cc2)c(=O)c2c1c1ccccc1n2C`?
GPR7 antagonist: -7.4; ZTA counter: -0.6; EBNA-1 inhibitor: -3.8; NS3 helicase inh: -21.8; FID counter: 12.7

What do the screens show for `COc1cccc(CNC2CCCCCCC2)c1OC`?
GPR7 antagonist: -0.8; ZTA counter: -2.4; EBNA-1 inhibitor: -4.1; NS3 helicase inh: -4.7; FID counter: 5.8

How did CCOC(=O)Oc1ccc2oc(=O)cc(C)c2c1 do in these assays?
GPR7 antagonist: -6.4; ZTA counter: -3.8; EBNA-1 inhibitor: -9.0; NS3 helicase inh: 5.5; FID counter: -17.9

What do the screens show for `CCCN1C(=O)/C(=C\C=C2/C=CN(CC)c3ccccc32)SC1=S`?
GPR7 antagonist: 21.2*; ZTA counter: -7.3; EBNA-1 inhibitor: -5.7; NS3 helicase inh: -38.9; FID counter: 22.2

What do the screens show for `CC(=O)C1=C(C)NC(SCC(=O)c2ccc(-c3ccccc3)cc2)=C(C#N)C1c1cccnc1` (stereo unspecified)?
GPR7 antagonist: -6.6; ZTA counter: 4.2; EBNA-1 inhibitor: 36.4*; NS3 helicase inh: -14.2; FID counter: -14.3

Results for COCCn1c(-c2ccc(Cl)cc2)cnc1SCC(=O)NCc1cccs1 ?
GPR7 antagonist: 19.9*; ZTA counter: -0.3; EBNA-1 inhibitor: 13.7; NS3 helicase inh: -1.1; FID counter: -35.4

What do the screens show for `CC(=O)N1CCc2cc(Br)cc(S(=O)(=O)N3CCC(C(=O)O)CC3)c21`?
GPR7 antagonist: 1.8; ZTA counter: 5.8; EBNA-1 inhibitor: -0.9; NS3 helicase inh: 7.5; FID counter: -15.5

How did COC(=O)Cn1cc(C(=O)OC)c2ccccc21 do in these assays?
GPR7 antagonist: 20.6*; ZTA counter: -7.1; EBNA-1 inhibitor: 2.1; NS3 helicase inh: 2.4; FID counter: -2.8

How did CC(C)Cn1c(N)c(C(=O)COC(=O)c2cc(F)cc(F)c2)c(=O)n(C)c1=O do in these assays?
GPR7 antagonist: 18.1*; ZTA counter: 7.6; EBNA-1 inhibitor: 4.6; NS3 helicase inh: -12.5; FID counter: -16.7

What do the screens show for `Cn1c(C(=O)N2CCC(C(=O)N3CCOCC3)CC2)cc2sccc21`?
GPR7 antagonist: 19.8*; ZTA counter: 18.1; EBNA-1 inhibitor: 3.3; NS3 helicase inh: -8.0; FID counter: -3.6

Results for CC(=O)Nc1ccc(N/C=C/C(=O)c2ccco2)cc1 ?
GPR7 antagonist: -11.7; ZTA counter: 0.0; EBNA-1 inhibitor: -1.3; NS3 helicase inh: 0.7; FID counter: -6.0

Results for CN(CC(=O)Nc1ccc2c(c1)OCO2)S(=O)(=O)c1cccs1 ?
GPR7 antagonist: 6.4; ZTA counter: -19.4; EBNA-1 inhibitor: -3.3; NS3 helicase inh: 6.4; FID counter: -7.1

What do the screens show for `C#CCOCCOCCOCCNc1nc(N2CCN(C(=O)C(Cc3cc4ccccc4[nH]3)n3cc(C(N)C(C)CC)nn3)CC2)nc(N2CCN(C(=O)C(Cc3cc4ccccc4[nH]3)n3cc(C(N)C(C)CC)nn3)CC2)n1` (stereo unspecified)?
GPR7 antagonist: -3.4; ZTA counter: 14.3; EBNA-1 inhibitor: -3.5; NS3 helicase inh: -72.1; FID counter: 38.4*

How did COc1ccc(-c2noc(-c3ccccc3C(=O)Nc3cccnc3)n2)cc1 do in these assays?
GPR7 antagonist: 13.8*; ZTA counter: 10.2; EBNA-1 inhibitor: -13.3; NS3 helicase inh: 12.5; FID counter: 0.4

How did O=C(c1ccc2n[nH]nc2c1)N1CCN(c2ccc(C(F)(F)F)cn2)CC1 do in these assays?
ZTA counter: 12.8

How did c1csc(COc2ccccc2CNC2CCCCC2)c1 do in these assays?
GPR7 antagonist: 23.8*; ZTA counter: -10.2; EBNA-1 inhibitor: -8.1; NS3 helicase inh: -5.0; FID counter: 8.6

Results for CCCn1ncc(CN2CCC(C(=O)Nc3cccc(-c4cccc(F)c4)c3)CC2)c1C ?
GPR7 antagonist: 10.9; ZTA counter: -7.9; EBNA-1 inhibitor: -5.8; NS3 helicase inh: -79.5; FID counter: 44.3*

Results for CC(C)(C)C1CCCCC1NC(=O)c1ccncc1 (stereo unspecified) ?
GPR7 antagonist: -9.7; NS3 helicase inh: -3.2; FID counter: -2.4

What do the screens show for `O=C(C[n+]1cc(-c2ccccc2)n2c1CCC2)Nc1nc(-c2ccccc2)cs1`?
GPR7 antagonist: -12.9; ZTA counter: -26.8; EBNA-1 inhibitor: -13.7; NS3 helicase inh: -62.3; FID counter: 38.3*

Results for CCOC(=O)CN1C(=O)/C(=C/c2ccc(Cl)cc2)Oc2ccccc21 ?
GPR7 antagonist: 5.7; ZTA counter: -1.7; EBNA-1 inhibitor: 0.0; NS3 helicase inh: 16.5; FID counter: -8.4

How did c1csc(-c2csc3nc(CN4CCOCC4)nc(NCc4ccc5c(c4)OCO5)c23)c1 do in these assays?
GPR7 antagonist: 19.1*; ZTA counter: 4.3; EBNA-1 inhibitor: 14.4; NS3 helicase inh: -41.5; FID counter: -2.4
